Shown are actives, neighbours in structure and some others; about 2.7% of the full set was active somewhere.
OX1R antag-1: antagonists of human orexin 1 receptor (OX1R). actives 1.8% (n = 330,000). inhibition, % at 6.6 µM. Orexin/Hypocretin receptor type 1 (Homo sapiens), O43613. AID 485270, 2010. OX1R-expressing cells, FRET antagonist read-out; in the data active = inhibition mostly above about 38%, no sharp cut-off; inactive = mostly below about 40%;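 also: 0% = agonist challenge alone and 100% = reference antagonist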
Target sequence (O43613 whole entry, looked up): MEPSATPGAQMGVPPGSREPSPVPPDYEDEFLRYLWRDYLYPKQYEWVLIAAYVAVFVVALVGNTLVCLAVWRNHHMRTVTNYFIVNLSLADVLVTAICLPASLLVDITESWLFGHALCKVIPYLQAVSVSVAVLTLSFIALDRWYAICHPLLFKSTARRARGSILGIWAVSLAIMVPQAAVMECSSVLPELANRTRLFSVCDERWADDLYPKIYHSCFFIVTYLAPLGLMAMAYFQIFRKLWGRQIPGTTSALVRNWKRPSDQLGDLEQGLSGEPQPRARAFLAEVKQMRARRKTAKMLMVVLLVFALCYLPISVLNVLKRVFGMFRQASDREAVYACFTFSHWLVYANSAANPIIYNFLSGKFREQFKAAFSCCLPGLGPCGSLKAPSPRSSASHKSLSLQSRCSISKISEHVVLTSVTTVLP
V1R ag counter: agonists of human V1a receptor, primary screen, counter-screen for OXTR agonist project, fluorescence, CHO-V1R cells | Vasopressin V1a receptor (Homo sapiens), P37288 | Fluo-8 calcium fluorescence, agonist mode; 0% DMSO, 100% 3 nM vasopressin | activation, % at 3 µM | actives 0.25% (n = 320,000) | AID 2797, 2010;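 active = activation above the mean activation of all tested compounds plus 3 SD, per screening run, cut at about 20% in these data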;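 also: signal is peak over basal fluorescence ratio across a 100 second FLIPR read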
OXTR agonist: human OXTR agonists, primary screen, fluorescence, CHO-OTR cells, Fluo-8 calcium; Oxytocin receptor (Homo sapiens), P30559; Fluo-8 calcium fluorescence; normalized: DMSO 0%, oxytocin 100%; activation, % at 3 µM; actives 0.32% (n = 320,000); AID 2435, 2010;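 active = activation above the mean of all tested compounds plus 3 SD, cutoff set per screening run, cut at about 20% in these data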;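 also: peak over basal fluorescence ratio from a 100 s FLIPR kinetic read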
OX1R antag-2: OX1R (HCRTR1) antagonists, primary screen, fluorescence, CHO/OX1R cells, Fluo-8 calcium, orexin A. Orexin/Hypocretin receptor type 1 (Homo sapiens), O43613. Fluo-8 calcium fluorescence. inhibition, % at 5 µM. actives 0.43% (n = 330,000). AID 434989, 2010;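 active = inhibition above its plate's threshold, mean inhibition of all tested compounds on the plate plus 3 SD, cut at about 37% in these data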;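 also: 0% = orexin A challenge wells and 100% = SB-334867-A antagonist wells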
CHO parental Ca: ATP-evoked calcium signal inhibitors, parental CHO, primary screen, counter-screen for OX1R antagonist project, cell-based, fluorescence, Fluo-8 calcium dye; inhibition, % at 5.6 µM; parental CHO-K1, ATP-induced calcium, Fluo-8 fluorescence; actives 0.63% (n = 330,000); AID 463079, 2010;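 active = inhibition above that plate's mean sample inhibition plus 3 SD, cut at about 26% in these data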;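 also: 0% = ATP-challenged DMSO wells and 100% = DMSO wells without ATP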
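test system = CHO parental line | reagent = ATP stimulus | measured by = intracellular calcium via Fluo-8 no-wash fluorescent dye | control set = ATP and no-ATP DMSO wells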
OXTR potentiator: human OXTR potentiators, primary screen, fluorescence, CHO-OTR cells, Fluo-8 calcium; Oxytocin receptor (Homo sapiens), P30559; Fluo-8 calcium fluorescence, potentiator mode; 0% = oxytocin EC15, 100% = EC100; activation, % at 3 µM; actives 0.061% (n = 320,000); AID 2445, 2010;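 active = activation above that plate's cutoff, the mean activation of tested compounds plus 3 SD, cut at about 6.6% in these data, passing the limit was not always enough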;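 also: 100% uses oxytocin at 75 nM as the full agonist control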
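Assay system: CHO cell line stably expressing human OTR. Reagent: EC15 oxytocin agonist. Dosing: single dose, 3.0 µM nominal final compound concentration. Timing: compound 6 min at room temperature before oxytocin, 100 s read. Signal: kinetic Fluo-8 calcium fluorescence. Controls: oxytocin EC15 low and EC100 high.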
Starred values were filed as active, the others as inactive.

What do the screens show for `Brc1ccc(C2=CC(c3cccs3)n3ncnc3N2)cc1` (centres undefined)?
OX1R antag-1: 31; V1R ag counter: 75*; OXTR agonist: 75*; OX1R antag-2: 33; CHO parental Ca: 41*; OXTR potentiator: -27

What do the screens show for `Cc1cc(C(=O)NNC(=O)C(C)(C)Oc2ccc(Cl)cc2)c(C)o1`?
OX1R antag-1: 11; V1R ag counter: 0; OXTR agonist: -2; OX1R antag-2: 7; CHO parental Ca: 5; OXTR potentiator: -1

Results for Cc1ccc(C(=O)Nc2nc(-c3ccccn3)cs2)s1 ?
OX1R antag-1: 6; V1R ag counter: 4; OXTR agonist: 0; OX1R antag-2: 7; CHO parental Ca: -12; OXTR potentiator: -5

How did COc1ccccc1Nc1ncccc1C(=O)NCc1ccccc1 do in these assays?
OX1R antag-1: 75*; V1R ag counter: 2; OXTR agonist: 3; OX1R antag-2: -1; CHO parental Ca: -12; OXTR potentiator: -1

What do the screens show for `Cc1cc(C)c2c(N)c(C(=O)NNC(=O)c3ccccc3)sc2n1`?
OX1R antag-1: 54; V1R ag counter: 1; OXTR agonist: 0; OX1R antag-2: -22; CHO parental Ca: -20; OXTR potentiator: 3

What do the screens show for `O=C(CN1CCOCC1)N1CCN(c2ccc([N+](=O)[O-])cc2)CC1`?
OX1R antag-1: 75*; V1R ag counter: 2; OXTR agonist: 3; OX1R antag-2: -4; CHO parental Ca: -3; OXTR potentiator: -2

How did O=C(NCc1cccnc1)C(=O)N/N=C/c1ccc([N+](=O)[O-])cc1 do in these assays?
OX1R antag-1: 59*; V1R ag counter: -1; OXTR agonist: -2; OX1R antag-2: -29; CHO parental Ca: -4; OXTR potentiator: 7

What do the screens show for `CN(Cc1ccccc1)C(=O)c1cccc(NC(=O)C2CCCN(C(=O)OC(C)(C)C)C2)c1` (centres undefined)?
OX1R antag-1: 16; V1R ag counter: 3; OXTR agonist: 1; OX1R antag-2: -12; CHO parental Ca: -15; OXTR potentiator: -6

Results for CC(C)C(=O)N1CCN(c2ccc(NC(=O)c3ccc([N+](=O)[O-])o3)cc2)CC1 ?
OX1R antag-1: 46*; V1R ag counter: 1; OXTR agonist: 3; OX1R antag-2: -9; CHO parental Ca: -2; OXTR potentiator: -1

Results for COc1cccc(Cn2cccc(NC(=O)Nc3ccc(C#N)cc3)c2=O)c1 ?
OX1R antag-1: 32; V1R ag counter: 8; OXTR agonist: 9; OX1R antag-2: 52*; CHO parental Ca: 47*; OXTR potentiator: -28

How did C[C@H](NC(=O)c1ccco1)C(=O)NNC(=O)c1ccc(F)cc1 do in these assays?
OX1R antag-1: 6; V1R ag counter: 1; OXTR agonist: 1; OX1R antag-2: 4; CHO parental Ca: -1; OXTR potentiator: -7

Results for CC(C)CCNC(=O)c1onc(CSc2nc3ccccc3[nH]2)c1C(=O)NCCC(C)C ?
OX1R antag-1: 18; V1R ag counter: 0; OXTR agonist: 3; OX1R antag-2: -24; CHO parental Ca: -21; OXTR potentiator: -13

What do the screens show for `CC(=O)c1c(C)n([O-])c2ccc(C)cc2[n+]1=O`?
OX1R antag-1: 41*; V1R ag counter: -1; OXTR agonist: 0; OX1R antag-2: 2; CHO parental Ca: -4; OXTR potentiator: -3

Results for O=C(CN1C(=O)S/C(=C/c2ccccn2)C1=O)N1CCOCC1 ?
OX1R antag-1: 55*; V1R ag counter: 0; OXTR agonist: 1; OX1R antag-2: -5; CHO parental Ca: -1; OXTR potentiator: 4

Results for COc1ccc(CCNC(=O)CSc2ccc3ccccc3c2)cc1OC ?
OX1R antag-1: 64*; V1R ag counter: 0; OXTR agonist: -2; OX1R antag-2: -3; CHO parental Ca: -25; OXTR potentiator: -10

Results for CCCCCn1c(=NC(C)=O)c(C#N)cc2c(=O)n3ccccc3nc21 ?
OX1R antag-1: 9; V1R ag counter: -1; OXTR agonist: -1; OX1R antag-2: -8; CHO parental Ca: -9; OXTR potentiator: -7

Results for COc1ccc(NS(=O)(=O)c2cc([N+](=O)[O-])ccc2N/N=C\c2c(C)[nH]c3ccccc23)cc1 ?
OX1R antag-1: 8; V1R ag counter: 7; OXTR agonist: 10; OX1R antag-2: 5; CHO parental Ca: 17; OXTR potentiator: -11

Results for Cc1ccc(SCc2cc(=O)n3[nH]c(C)nc3n2)cc1 ?
OX1R antag-1: 5; V1R ag counter: -1; OXTR agonist: 0; OX1R antag-2: -11; CHO parental Ca: 2; OXTR potentiator: -14

Results for CCN1/C(=C/c2ccc3cc(C)ccc3[n+]2CC)Sc2ccccc21 ?
OX1R antag-1: 103*; V1R ag counter: 32*; OXTR agonist: 30*; OX1R antag-2: 86*; CHO parental Ca: 89*; OXTR potentiator: -18

How did CC[C@H](C)[C@@H](C(=O)NCCCCCCCCCCC(=O)N1CCN(C(=O)OC(C)(C)C)CC1)n1cc(CCCCCNC(=O)OC(C)(C)C)nn1 do in these assays?
OX1R antag-1: 13; V1R ag counter: 6; OXTR agonist: 4; OX1R antag-2: 32; CHO parental Ca: 43*; OXTR potentiator: -15

How did CN(C(=S)NC(=O)c1ccccc1)C1CCCCC1 do in these assays?
OX1R antag-1: 8; V1R ag counter: 0; OXTR agonist: 0; OX1R antag-2: -6; CHO parental Ca: -10; OXTR potentiator: -4

How did O=C(c1ccc(S(=O)(=O)c2cccc(Cl)c2)c([N+](=O)[O-])c1)N1CCN(c2ccccn2)CC1 do in these assays?
OX1R antag-1: 43; V1R ag counter: 9; OXTR agonist: 6; OX1R antag-2: 4; CHO parental Ca: 33*; OXTR potentiator: -10

Results for COC(=O)c1ccc(COC(=O)C(CCSC)NC(=O)COc2ccccc2)cc1 (centres undefined) ?
OX1R antag-1: 14; V1R ag counter: 6; OXTR agonist: -1; OX1R antag-2: -24; CHO parental Ca: -9; OXTR potentiator: -8

How did COc1ccc(N2CCN(S(=O)(=O)c3ccc4c(c3)CCCC4)CC2)c([N+](=O)[O-])c1 do in these assays?
OX1R antag-1: 37*; V1R ag counter: 3; OXTR agonist: 3; OX1R antag-2: 36; CHO parental Ca: 6; OXTR potentiator: -12

What do the screens show for `O=[N+]([O-])c1cccc(-c2cc(-c3cc(Br)ccc3O)[nH]n2)c1`?
OX1R antag-1: 22; V1R ag counter: 7; OXTR agonist: 6; OX1R antag-2: -24; CHO parental Ca: 7; OXTR potentiator: -12

Screening data deposited in PubChem BioAssay by The Scripps Research Institute Molecular Screening Center.
